The values below come from paper PMC12034384 (ImmunoHorizons, 2025).

The subject of one series is Jurkat. In words: Cytotoxicity of peptides. The following applies: Fig. S1; concentrations up to 100 μM. Type of series: cell-based, human.
The test system of a further series is Jurkat cells. The series is described as follows: IL-2 production after anti-CD3/anti-CD28 stimulation, ELISA. Type of series: cell-based, human. The settings on record: 30 min preincubation, immobilized anti-CD3 (3 μg/ml)/anti-CD28 (1 μg/ml) 48 h, n = 4. In a few lines:
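Jurkat cells were kept in RPMI 1640 with 10% FBS and 50 μM 2-mercaptoethanol. They were preincubated 30 min with test peptide or control peptide, then stimulated 48 h on immobilized anti-human CD3 (OKT3, 3 μg/ml) plus anti-CD28 (CD28.8, 1 μg/ml). Human IL-2 in supernatant was measured by ELISA. Mean ± SEM of 4 independent experiments, Sidak's test.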
For orientation: An ELISA detects its analyte on a solid surface through an enzyme-linked reagent.

The subject of series [1] is HeLa human epithelial-like cells. In words: Spontaneous proliferation of HeLa cells. The series is classed as cell-based.
The test system of another series is murine CD4+ T cells. The series is described as follows: IL-2 production of murine CD4+ T cells after anti-CD3/anti-CD28, ELISA. Type of series: cell-based. The following applies: 30 min preincubation, anti-CD3/anti-CD28 48 h, n = 4. In a few lines: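 CD4⁺ T cells were purified from mouse spleen with a CD4⁺ isolation kit and cultured in RPMI 1640, 10% FBS, 50 μM 2-mercaptoethanol. After 30 min preincubation with test or control peptide, cells were stimulated 48 h on immobilized anti-mouse CD3 (145-2C11, 3 μg/ml) plus anti-CD28 (PV-1, 1 μg/ml). Mouse IL-2 in supernatant was measured by ELISA. Mean ± SEM, n = 4 independent experiments, Sidak's test.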

In a further series the test system is EAE mice. The series is described as follows: Experimental autoimmune encephalomyelitis. Type of series: in vivo, C57BL/6 mice.
For another series, the system named is murine B cells. In words: IgM-mediated IL-6 and IL-10 production in murine B cells. The settings on record: compared with iCont-treated B cells. The series is classed as cell-based.
Series [2] concerns Ramos human B lymphoma cells. The series is described as follows: Spontaneous proliferation of Ramos cells. Type of series: cell-based.
Another series relates to EL-4 cells. In words: Spontaneous proliferation of EL-4 cells. Type of series: cell-based, murine. The following applies: 30 min preincubation, WST-8, n = 3. In a few lines:
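Murine EL-4 T lymphoma cells were grown in RPMI 1640 with 10% FBS and 50 μM 2-mercaptoethanol without stimulation. They were preincubated 30 min with test or control peptide, and spontaneous proliferation was read with WST-8 reagent. Mean ± SEM of 3 independent experiments; Sidak's multiple comparisons.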
For orientation: Tetrazolium dyes change colour on reduction, which living cells bring about.

The conditions of series [3]: cited from earlier work.
For a further series, the system named is STAP-1–ITK interaction. In words: Coimmunoprecipitation, STAP-1–ITK interaction. The series is classed as binding, human. The following applies: Fig. 2G.
The test system of a further series is mice. In words: Tolerability in treated mice. The series is classed as in vivo. The following applies: within the effective concentration range; data not shown.
Where [4] appears, read: EAE mice, 40 µg/mouse i.v., vs iCont, n = 5.
[5] abbreviates: EAE mice, day 14 after MOG immunization, vs iCont, n = 10 to 12.
Setting [6] is: EAE mice, day 14 after MOG immunization, vs iCont, n = 10 to 14.

Regarding RRRRRRRRGGDLTCLTEQNSTEKNCAKFTL [N73-92], the cytotoxicity entry in the series with Jurkat was “high cytotoxicity at the concentration of 100 μM”.

With RRRRRRRRGGEYEHYWTELRGTTLFFYTD [N41-59], in the series with Jurkat, the cytotoxicity entry is “did not show significant cytotoxicity up to the concentration of 100 μM”.

Consider RRRRRRRRGGPLYFEGFLLIKRSGYREYE [N26-43], for which the cytotoxicity result in the series with Jurkat is “high cytotoxicity from the concentration of 3 μM”.

Take RRRRRRRRGGRRIFQERLKITALPLYFEGF [N12-31]: the cytotoxicity result with Jurkat is recorded as “high cytotoxicity from the concentration of 3 μM”.

As to RRRRRRRRGGTDKKSIIYVDKLDIVDLTCL [N58-77], the cytotoxicity entry with Jurkat is recorded as “high cytotoxicity from the concentration of 3 μM”.

For the sequence RRRRRRRRGGTTLFF [iSP1], the “IL-2 production following TCR stimulation” value in the series on Jurkat cells was “suppressed by iSP1 treatment in a concentration-dependent manner”. Also, in series [1], the spontaneous proliferation result is “did not inhibit”. Besides, the “IL-2 production upon TCR stimulation” value in the series on murine CD4+ T cells is “inhibited in CD4^+ T cells”. Besides, the “area under the curve of EAE clinical score” value with EAE mice (40 µg/mouse i.v. every other day, days 8–20, vs iCont, n = 20) was “significantly lower”. For the same sequence, in the series on EAE mice (setting [4]), the “demyelination in spinal cord (Luxol Fast Blue staining)” value is reported as “suppressed” and the “immune cell infiltration in spinal cord (H&E staining)” value is listed as “suppressed”. Besides, in the series on EAE mice (setting [5]), the “frequency of Th1 cells (IFN-γ expressing) among CD4+ cells in CNS” value is on record as “significantly lower” and the “frequency of Th17 cells (IL-17 expressing) among CD4+ cells in CNS” value is reported as “significantly lower”. In the series on EAE mice (setting [6]), the “absolute number of Th1 cells (IFN-γ expressing CD4+ T cells) in CNS” value is listed as “significantly lower” and the “absolute number of Th17 cells (IL-17 expressing CD4+ T cells) in CNS” value is recorded as “significantly lower”. Moreover, in the series with murine B cells, the “IgM-mediated IL-6 production” value is recorded as “no inhibition” and the “IgM-mediated IL-10 production” value was “no inhibition”. Moreover, the spontaneous proliferation entry in series [2] is given as “did not inhibit”. Moreover, in the series with EL-4 cells, the spontaneous cell proliferation entry is on record as “exhibited suppressed cell proliferation”. Besides, the “stability of cell-penetrating R8 sequence in vivo” value in [3] was “unstable and easy to dissociate in vivo”. Besides, in the series with STAP-1–ITK interaction, the “STAP-1–ITK interaction” value is reported as “suppressed”. Also, the “abnormal phenotypes in treated mice” value in the series on mice was “did not show any abnormal phenotypes”.
